Results as given in ChEMBL document CHEMBL4038319, “Development of a Potent Inhibitor of the Plasmodium Proteasome with Reduced Mammalian Toxicity” (J Med Chem, 2017).
pIC50, pKi: −log10 of the molar value.

Experiments:
[1] = tested on: HepG2; test: Cytotoxicity against human HepG2 cells harboring A16-CD81EGFP assessed as cell viability after 48 hrs by bioluminescence assay; type: cell-based; settings: HepG2, 48 h
Outline: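 HepG2-A16-CD81EGFP cells, 3 × 10^3 per well, seeded 24 h ahead in DMEM with 5% FBS. Viability read by bioluminescence after 48 h and fitted by four-parameter regression; puromycin control.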

[2] = tested on: Plasmodium falciparum; test: Antimalarial activity against asexual blood stage Plasmodium falciparum Dd2 infected in human erythrocytes after 72 hrs by SYBR green 1 dye based fluorescence assay; type: functional, cell-based; settings: Dd2, 72 h
[3] = target: T1, 20S proteasome beta5 subunit (Proteasome Macropain subunit MB1) (Homo sapiens, UniProt P28074); test: Inhibition of human 20S proteasome beta5 subunit using suc-LLVY-AMC as substrate at 150 nM after 60 to 120 mins by fluorescence assay relative to control; settings: probe suc-LLVY-AMC
T1 sequence (P28074 whole entry): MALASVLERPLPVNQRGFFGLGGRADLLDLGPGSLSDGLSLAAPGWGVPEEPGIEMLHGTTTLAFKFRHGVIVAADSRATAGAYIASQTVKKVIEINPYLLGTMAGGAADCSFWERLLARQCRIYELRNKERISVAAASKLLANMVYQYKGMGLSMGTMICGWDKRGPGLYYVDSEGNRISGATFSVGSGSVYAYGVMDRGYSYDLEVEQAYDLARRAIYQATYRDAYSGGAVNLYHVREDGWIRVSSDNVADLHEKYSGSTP
Outline: (§1)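 Pf20S enriched from asynchronous parasite lysate by two-step chromatography; human constitutive 20S from a commercial source. Enzymes at 0.29 nM with 25 μM Suc-LLE-AMC, Suc-LRR-AMC or Suc-LLVY-AMC in 20 mM Tris pH 7.5, 0.02% SDS. Inhibitor and substrate added together; AMC release rate (Ex 340/Em 465) taken from 60–120 min against DMSO.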

[4] = tested on: Plasmodium falciparum; test: Inhibition of schizont stage Plasmodium falciparum 20S proteasome beta1 subunit using z-LLE-AMC as substrate at 150 nM after 60 to 120 mins by fluorescence assay relative to control
[5] = tested on: Plasmodium falciparum; test: Inhibition of schizont stage Plasmodium falciparum 20S proteasome beta2 subunit using z-LRR-AMC as substrate at 150 nM after 60 to 120 mins by fluorescence assay relative to control
[6] = tested on: Plasmodium falciparum; test: Inhibition of schizont stage Plasmodium falciparum 20S proteasome beta5 using suc-LLVY-AMC as substrate at 150 nM after 60 to 120 mins by fluorescence assay relative to control
[7] = target: T2, constitutive 20S proteasome beta5 subunit (Proteasome Macropain subunit MB1) (Homo sapiens, UniProt P28074); test: Inhibition of human constitutive 20S proteasome beta5 subunit using suc-LLVY-AMC as substrate at 50 nM after 60 to 120 mins by fluorescence assay relative to control; settings: probe suc-LLVY-AMC; outline: as §1
T2 sequence (P28074 whole entry): T1 sequence (P28074 whole entry)

[8] = tested on: Plasmodium falciparum; test: Inhibition of schizont stage Plasmodium falciparum 20S proteasome beta5 subunit using suc-LLVY-AMC as substrate at 50 nM after 60 to 120 mins by fluorescence assay relative to control; outline: as §1
[9] = target: T3, Proteasome Macropain subunit MB1 (Homo sapiens, UniProt P28074); test: Irreversible inhibition of human 20S proteasome beta5 subunit using suc-LLVY-AMC as substrate after 4 hrs at 30 mins time interval by fluorescence assay
T3 sequence (P28074 whole entry): T1 sequence (P28074 whole entry)

[10] = tested on: Plasmodium falciparum; test: Inhibition of early trophozoite stage Plasmodium falciparum 20S proteasome beta5 subunit using suc-LLVY-AMC as substrate at 95 nM after 4 hrs by fluorescence assay relative to control
Outline: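 Sorbitol-synchronized early trophozoites at 5% parasitemia exposed to 95 nM inhibitor for 4 h, then washed and lysed. 15 μg total protein assayed with 25 μM Suc-LLVY-AMC in Tris pH 7.5/0.02% SDS buffer; AMC release compared against DMSO-treated cells.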

[11] = tested on: Plasmodium falciparum; test: Growth inhibition of Plasmodium falciparum Dd2 infected in human erythrocytes at 0.5 to 1 nM after 72 hrs by SYBR green 1 dye based fluorescence assay relative to control; type: cell-based; settings: Dd2, 72 h, read-out: GI
[12] = tested on: Plasmodium falciparum; test: Antimalarial activity against stage V gametocytes of Plasmodium falciparum NF54 infected in human erythrocytes after 72 hrs by mitotracker red based […] assay; type: functional, cell-based; settings: NF54, 72 h
[13] = tested on: Plasmodium falciparum; test: Inhibition of schizont stage Plasmodium falciparum 20S proteasome beta1 subunit using z-LLE-AMC as substrate at 450 nM after 60 to 120 mins by fluorescence assay relative to control
[14] = tested on: Plasmodium falciparum; test: Inhibition of schizont stage Plasmodium falciparum 20S proteasome beta2 subunit using z-LRR-AMC as substrate at 450 nM after 60 to 120 mins by fluorescence assay relative to control
[15] = tested on: Plasmodium falciparum; test: Inhibition of schizont stage Plasmodium falciparum 20S proteasome using suc-LLVY-AMC as substrate at 450 nM after 60 to 120 mins relative to control

Row | SMILES | pIC50 [1] | pIC50 [2] | inhibition [8] [%] | inhibition [10] [%] | also measured
1 | CCCCCC(=O)N[C@H](Cc1ccc(N)cc1)C(=O)N[C@@H](Cc1ccc(N)cc1)C(=O)N[C@@H](CC(C)C)C(=O)[C@@]1(C)CO1 | 9.04 | 7.22 |  |  | 
2 | CCCCCC(=O)N[C@@H](Cc1ccccc1)C(=O)N[C@@H](CCCC)C(=O)N[C@@H](Cc1ccccc1)C(=O)[C@@]1(C)CO1 | 7.51 | 8.17 |  |  | 
3 | CCCCCC(=O)N[C@@H](Cc1ccncc1)C(=O)N[C@@H](CCCC)C(=O)N[C@@H](CC(C)C)C(=O)[C@@]1(C)CO1 | > 9.55 | 8.48 |  |  | 
4 | CCCCCC(=O)N[C@@H](Cc1c[nH]c2ccccc12)C(=O)N[C@@H](CCCC)C(=O)N[C@@H](Cc1ccccc1)C(=O)[C@@]1(C)CO1 | 8.19 | 8.01 |  |  | 
5 | CCCCCC(=O)N[C@H](C(=O)N[C@@H](CCS(C)(=O)=O)C(=O)N[C@@H](CC(C)C)C(=O)[C@@]1(C)CO1)C(C)C |  |  | 10 to 47 | 40 to 60 | inhibition at 0.15 µM [3]: 98%; inhibition [4]: 16%; inhibition [5]: 29%; inhibition [6]: 45%; inhibition at 0.05 µM [7]: 97%; pKi [9]: 6.43; inhibition at up to 0.001 µM [11]: < 10%
6 | CCCCCC(=O)N[C@@H](Cc1ccc(NC(=O)OC(C)(C)C)cc1)C(=O)N[C@@H](CCCC)C(=O)N[C@@H](Cc1ccccc1)C(=O)[C@@]1(C)CO1 | 6.32 | 8.26 | 10 to 47 | 40 to 60 | 
7 | CCCCCC(=O)N[C@H](C(=O)N[C@@H](CCCC)C(=O)N[C@@H](CC(C)C)C(=O)[C@@]1(C)CO1)C(C)C | 6.87 | 8.39 | 10 to 47 | 40 to 60 | inhibition at 0.05 µM [7]: 89%; pKi [9]: 5.43
8 | CCCCCC(=O)N[C@@H](Cc1ccccc1)C(=O)N[C@@H](CCCC)C(=O)N[C@@H](CC(C)C)C(=O)[C@@]1(C)CO1 | 7.64 | 8.39 |  |  | 
9 | CCCCCC(=O)NC(Cc1ccc(NC(=O)OC(C)(C)C)cc1)C(=O)N[C@@H](Cc1ccc(NC(=O)OC(C)(C)C)cc1)C(=O)N[C@@H](Cc1ccccc1)C(=O)[C@@]1(C)CO1 (single isomer, unassigned) | 7.34 | 7.91 |  |  | 
10 | CCCCCC(=O)N[C@@H](Cc1ccc(N)cc1)C(=O)N[C@@H](CCCC)C(=O)N[C@@H](Cc1ccccc1)C(=O)[C@@]1(C)CO1 | 5.47 | 7.09 | 10 to 47 | 40 to 60 | 
11 | CCCCCC(=O)N[C@@H](Cc1c[nH]c2ccccc12)C(=O)N[C@@H](CCCC)C(=O)N[C@@H](CC(C)C)C(=O)[C@@]1(C)CO1 |  | 8.51 |  |  | 
12 | CCCCCC(=O)N[C@H](Cc1ccc(N)cc1)C(=O)N[C@@H](Cc1ccc(N)cc1)C(=O)N[C@@H](Cc1ccccc1)C(=O)[C@@]1(C)CO1 | 6.02 | 7.17 |  |  | 
13 | CCCCCC(=O)N[C@@H](Cc1c[nH]c2ccccc12)C(=O)N[C@@H](Cc1c[nH]c2ccccc12)C(=O)N[C@@H](Cc1ccccc1)C(=O)[C@@]1(C)CO1 | 6.46 | 8.03 | 10 to 47 | 40 to 60 | 
14 | CCCCCC(=O)N[C@@H](C(=O)N[C@@H](CCCC)C(=O)N[C@@H](CC(C)C)C(=O)[C@@]1(C)CO1)C(C)C | 5.91 | 8.49 | 10 to 47 | 40 to 60 | pIC50 [12]: 6.89; inhibition at 0.05 µM [7]: ≤ 10%; inhibition [13]: 6%; inhibition [14]: 9%; inhibition [15]: 45%; pKi [9]: 4.41; inhibition at up to 0.001 µM [11]: < 10%
15 | CCCCCC(=O)N[C@@H](Cc1ccc(NC(=O)OC(C)(C)C)cc1)C(=O)N[C@@H](CCCC)C(=O)N[C@@H](CC(C)C)C(=O)[C@@]1(C)CO1 | 7.10 | 8.26 |  |  | 
16 | CCCCCC(=O)N[C@@H](Cc1ccc(N)cc1)C(=O)N[C@@H](CCCC)C(=O)N[C@@H](CC(C)C)C(=O)[C@@]1(C)CO1 | 8.20 | 8.22 |  |  | 
17 | CCCCCC(=O)N[C@@H](Cc1c[nH]c2ccccc12)C(=O)N[C@@H](Cc1c[nH]c2ccccc12)C(=O)N[C@@H](CC(C)C)C(=O)[C@@]1(C)CO1 | 7.93 | 8.43 |  |  | 
18 | CCCCCC(=O)N[C@@H](Cc1ccncc1)C(=O)N[C@@H](CCCC)C(=O)N[C@@H](Cc1ccccc1)C(=O)[C@@]1(C)CO1 | > 9.55 | 8.41 |  |  | 
19 | CCCCCC(=O)N[C@H](Cc1ccncc1)C(=O)N[C@@H](CCCC)C(=O)N[C@@H](CC(C)C)C(=O)[C@@]1(C)CO1 | > 9.55 | 7.66 |  |  | 
20 | CCCCCC(=O)NC(Cc1ccc(NC(=O)OC(C)(C)C)cc1)C(=O)N[C@@H](Cc1ccc(NC(=O)OC(C)(C)C)cc1)C(=O)N[C@@H](CC(C)C)C(=O)[C@@]1(C)CO1 (single isomer, unassigned) | 6.93 | 7.87 |  |  | 
21 | CCCCCC(=O)N[C@H](Cc1c[nH]c2ccccc12)C(=O)N[C@@H](CCCC)C(=O)N[C@@H](CC(C)C)C(=O)[C@@]1(C)CO1 | 6.04 | 8.53 | 10 to 47 | 40 to 60 | inhibition at 0.05 µM [7]: ≤ 10%
